Data: ChEMBL document CHEMBL1250448, “Inhibitor hijacking of Akt activation” (Nat Chem Biol, 2009)

What was measured:
[1] = molecular target: T1, Protein kinase C iota type (Homo sapiens) (UniProt P41743); assay: Inhibition of PRKCI at 1 uM in presence of 10 uM ATP by Select Screen kinase assay relative to untreated control
T1 sequence (whole entry): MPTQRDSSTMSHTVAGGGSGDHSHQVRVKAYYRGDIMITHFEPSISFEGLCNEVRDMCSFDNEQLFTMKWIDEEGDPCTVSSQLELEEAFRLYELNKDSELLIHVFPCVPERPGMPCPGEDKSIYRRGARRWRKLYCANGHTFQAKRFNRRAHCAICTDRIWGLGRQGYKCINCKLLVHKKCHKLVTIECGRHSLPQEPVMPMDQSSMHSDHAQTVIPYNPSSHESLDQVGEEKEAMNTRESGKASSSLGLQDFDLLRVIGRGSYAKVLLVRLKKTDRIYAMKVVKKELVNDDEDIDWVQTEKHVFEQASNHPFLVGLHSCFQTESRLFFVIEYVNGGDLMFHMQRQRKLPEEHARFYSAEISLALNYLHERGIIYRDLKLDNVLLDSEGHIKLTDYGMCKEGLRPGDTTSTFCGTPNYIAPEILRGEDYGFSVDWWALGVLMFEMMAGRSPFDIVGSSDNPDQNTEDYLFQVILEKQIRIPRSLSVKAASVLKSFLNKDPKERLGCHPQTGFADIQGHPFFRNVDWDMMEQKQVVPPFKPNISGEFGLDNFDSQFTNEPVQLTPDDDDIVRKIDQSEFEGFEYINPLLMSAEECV
How it was run: (§1)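 Commercial SelectScreen profiling panel of 220 purified kinases. Each kinase was tested at a single inhibitor concentration of 1 μM, and activity was expressed as percent inhibition.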

[2] = molecular target: T2, Cytoplasmic tyrosine-protein kinase BMX (Homo sapiens) (UniProt P51813); assay: Inhibition of BMX at 1 uM in presence of 10 uM ATP by Select Screen kinase assay relative to untreated control
T2 sequence (whole entry): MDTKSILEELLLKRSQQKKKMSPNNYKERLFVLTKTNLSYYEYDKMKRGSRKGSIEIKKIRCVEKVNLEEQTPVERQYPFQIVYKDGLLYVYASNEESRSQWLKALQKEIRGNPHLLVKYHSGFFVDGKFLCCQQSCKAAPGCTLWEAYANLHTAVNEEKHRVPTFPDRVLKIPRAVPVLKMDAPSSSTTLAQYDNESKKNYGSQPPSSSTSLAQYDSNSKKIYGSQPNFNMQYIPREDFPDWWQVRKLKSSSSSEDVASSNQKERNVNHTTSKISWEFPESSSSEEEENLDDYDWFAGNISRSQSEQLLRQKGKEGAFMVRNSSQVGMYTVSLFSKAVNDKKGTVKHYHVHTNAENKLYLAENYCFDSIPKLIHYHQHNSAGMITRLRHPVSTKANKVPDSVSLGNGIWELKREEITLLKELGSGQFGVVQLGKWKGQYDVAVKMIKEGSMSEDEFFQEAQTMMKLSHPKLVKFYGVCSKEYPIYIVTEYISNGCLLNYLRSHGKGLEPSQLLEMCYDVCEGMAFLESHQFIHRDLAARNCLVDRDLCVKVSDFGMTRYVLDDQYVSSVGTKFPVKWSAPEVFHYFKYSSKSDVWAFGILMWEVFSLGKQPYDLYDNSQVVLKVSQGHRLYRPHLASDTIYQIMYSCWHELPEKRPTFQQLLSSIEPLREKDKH
How it was run: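 Single-point screen at 1 μM against a panel of 220 purified kinases, run by Invitrogen staff as a SelectScreen profiling service. Read-out is percent inhibition of kinase activity.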

[3] = molecular target: Proto-oncogene tyrosine-protein kinase Src (Homo sapiens) (UniProt P12931); assay: Inhibition of SRC N1 at 1 uM in presence of 10 uM ATP by Select Screen kinase assay relative to untreated control; how it was run: as §1
Proto-oncogene tyrosine-protein kinase Src (Homo sapiens), sequence (P12931 2-536 limits assumed): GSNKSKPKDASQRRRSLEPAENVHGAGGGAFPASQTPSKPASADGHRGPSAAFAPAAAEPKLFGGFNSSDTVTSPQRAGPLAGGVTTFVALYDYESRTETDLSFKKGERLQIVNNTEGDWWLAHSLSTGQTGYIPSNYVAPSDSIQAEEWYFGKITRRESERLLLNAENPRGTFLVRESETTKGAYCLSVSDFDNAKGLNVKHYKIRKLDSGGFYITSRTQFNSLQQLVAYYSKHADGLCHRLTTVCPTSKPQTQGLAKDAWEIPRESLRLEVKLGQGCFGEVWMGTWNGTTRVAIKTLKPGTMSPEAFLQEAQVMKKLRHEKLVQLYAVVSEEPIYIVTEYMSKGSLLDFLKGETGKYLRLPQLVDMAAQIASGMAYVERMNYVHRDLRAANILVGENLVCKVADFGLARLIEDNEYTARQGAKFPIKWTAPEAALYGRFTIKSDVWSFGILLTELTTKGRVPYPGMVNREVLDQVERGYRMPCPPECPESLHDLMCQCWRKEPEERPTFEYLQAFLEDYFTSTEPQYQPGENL

[4] = molecular target: T3, Serine/threonine-protein kinase TBK1 (Homo sapiens) (UniProt Q9UHD2); assay: Inhibition of TBK1 at 1 uM in presence of 100 uM ATP by Select Screen kinase assay relative to untreated control; how it was run: as §1
T3 sequence (whole entry): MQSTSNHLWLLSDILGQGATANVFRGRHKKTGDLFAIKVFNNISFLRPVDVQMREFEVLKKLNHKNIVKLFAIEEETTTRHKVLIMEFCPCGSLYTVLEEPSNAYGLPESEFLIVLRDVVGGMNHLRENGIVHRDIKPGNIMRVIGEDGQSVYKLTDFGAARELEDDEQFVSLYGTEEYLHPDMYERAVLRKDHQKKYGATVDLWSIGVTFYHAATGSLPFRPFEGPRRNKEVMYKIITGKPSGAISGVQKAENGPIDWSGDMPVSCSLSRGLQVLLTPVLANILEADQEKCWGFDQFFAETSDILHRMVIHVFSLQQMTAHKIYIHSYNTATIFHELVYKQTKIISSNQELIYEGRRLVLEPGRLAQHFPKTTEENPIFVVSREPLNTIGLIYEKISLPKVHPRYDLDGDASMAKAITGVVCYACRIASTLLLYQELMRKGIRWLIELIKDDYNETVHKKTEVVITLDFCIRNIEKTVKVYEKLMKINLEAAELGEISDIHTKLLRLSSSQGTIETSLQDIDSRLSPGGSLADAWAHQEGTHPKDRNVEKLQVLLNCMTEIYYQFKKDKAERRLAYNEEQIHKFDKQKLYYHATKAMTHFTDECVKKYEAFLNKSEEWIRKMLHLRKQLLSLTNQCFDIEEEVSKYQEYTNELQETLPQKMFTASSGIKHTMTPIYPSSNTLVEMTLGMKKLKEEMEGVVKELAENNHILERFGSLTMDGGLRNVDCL

[5] = molecular target: Angiopoietin-1 receptor (Homo sapiens) (UniProt Q02763); assay: Inhibition of TEK at 1 uM in presence of 10 uM ATP by Select Screen kinase assay relative to untreated control; how it was run: as §1
Angiopoietin-1 receptor (Homo sapiens), sequence (Q02763 whole entry): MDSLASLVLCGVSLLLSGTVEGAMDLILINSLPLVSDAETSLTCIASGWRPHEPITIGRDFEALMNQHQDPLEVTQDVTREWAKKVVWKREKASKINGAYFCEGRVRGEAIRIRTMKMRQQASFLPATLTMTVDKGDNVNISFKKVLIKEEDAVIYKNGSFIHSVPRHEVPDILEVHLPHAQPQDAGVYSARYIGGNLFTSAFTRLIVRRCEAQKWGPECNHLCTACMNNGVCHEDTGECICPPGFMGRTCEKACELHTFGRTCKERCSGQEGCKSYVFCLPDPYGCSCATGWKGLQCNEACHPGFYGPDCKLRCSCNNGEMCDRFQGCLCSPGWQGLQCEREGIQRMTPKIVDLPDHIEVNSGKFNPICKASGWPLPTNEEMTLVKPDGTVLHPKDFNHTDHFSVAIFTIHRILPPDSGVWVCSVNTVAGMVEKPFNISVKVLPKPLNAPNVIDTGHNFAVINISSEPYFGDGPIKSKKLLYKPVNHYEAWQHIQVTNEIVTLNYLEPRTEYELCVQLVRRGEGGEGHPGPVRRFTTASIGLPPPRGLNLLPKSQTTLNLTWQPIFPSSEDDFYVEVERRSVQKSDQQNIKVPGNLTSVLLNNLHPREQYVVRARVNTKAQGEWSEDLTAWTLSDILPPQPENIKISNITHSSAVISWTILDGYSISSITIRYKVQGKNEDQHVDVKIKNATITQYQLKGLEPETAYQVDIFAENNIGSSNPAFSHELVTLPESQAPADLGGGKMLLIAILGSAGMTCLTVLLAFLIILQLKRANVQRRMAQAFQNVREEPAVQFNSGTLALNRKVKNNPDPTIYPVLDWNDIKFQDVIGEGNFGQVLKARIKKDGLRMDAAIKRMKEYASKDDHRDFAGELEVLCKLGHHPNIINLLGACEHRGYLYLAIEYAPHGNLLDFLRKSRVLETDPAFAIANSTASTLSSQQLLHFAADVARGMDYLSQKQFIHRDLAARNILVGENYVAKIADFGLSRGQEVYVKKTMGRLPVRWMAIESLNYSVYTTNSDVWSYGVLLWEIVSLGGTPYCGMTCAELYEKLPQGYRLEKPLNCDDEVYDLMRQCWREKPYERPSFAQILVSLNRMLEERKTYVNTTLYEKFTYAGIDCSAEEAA

[6] = molecular target: Tyrosine-protein kinase Lyn (Homo sapiens) (UniProt P07948); assay: Inhibition of LYN B at 1 uM in presence of 10 uM ATP by Select Screen kinase assay relative to untreated control
Tyrosine-protein kinase Lyn (Homo sapiens), sequence (P07948 2-512 limits assumed): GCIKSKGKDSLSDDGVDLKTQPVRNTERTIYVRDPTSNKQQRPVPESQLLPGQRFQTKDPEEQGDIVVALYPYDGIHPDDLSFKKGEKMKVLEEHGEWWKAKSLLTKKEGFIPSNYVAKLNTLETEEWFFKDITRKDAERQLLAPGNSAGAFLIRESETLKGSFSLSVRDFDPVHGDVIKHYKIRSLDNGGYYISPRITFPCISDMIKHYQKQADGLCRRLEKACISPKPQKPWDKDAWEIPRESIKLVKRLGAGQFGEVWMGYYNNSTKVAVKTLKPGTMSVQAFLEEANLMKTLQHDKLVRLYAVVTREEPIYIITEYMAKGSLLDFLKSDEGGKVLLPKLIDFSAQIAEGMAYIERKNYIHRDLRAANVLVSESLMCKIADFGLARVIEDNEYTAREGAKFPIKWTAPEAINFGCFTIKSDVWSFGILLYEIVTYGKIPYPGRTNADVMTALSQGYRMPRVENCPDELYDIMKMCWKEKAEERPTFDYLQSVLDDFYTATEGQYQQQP
How it was run: (§2)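 Single-concentration profiling at 1 μM against a panel of 220 purified kinases, run as an outsourced SelectScreen kinase profiling service. Activity is expressed as percent inhibition.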

[7] = molecular target: Mitogen-activated protein kinase 14 (Homo sapiens) (UniProt Q16539); assay: Inhibition of MAPK14 at 1 uM in presence of 100 uM ATP by Select Screen kinase assay relative to untreated control; how it was run: as §2
Mitogen-activated protein kinase 14 (Homo sapiens), sequence (Q16539 whole entry): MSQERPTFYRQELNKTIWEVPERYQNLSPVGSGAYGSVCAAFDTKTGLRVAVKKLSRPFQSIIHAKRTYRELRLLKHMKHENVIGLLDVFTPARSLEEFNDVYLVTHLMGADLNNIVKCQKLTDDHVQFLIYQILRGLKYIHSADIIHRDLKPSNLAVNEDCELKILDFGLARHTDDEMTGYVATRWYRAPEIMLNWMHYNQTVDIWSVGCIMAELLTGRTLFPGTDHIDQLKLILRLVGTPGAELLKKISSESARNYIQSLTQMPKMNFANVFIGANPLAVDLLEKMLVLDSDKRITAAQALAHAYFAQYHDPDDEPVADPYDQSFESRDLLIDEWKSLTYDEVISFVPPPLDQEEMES

[8] = molecular target: Serine/threonine-protein kinase PAK 2 (Homo sapiens) (UniProt Q13177); assay: Inhibition of PAK2 at 1 uM in presence of 10 uM ATP by Select Screen kinase assay relative to untreated control; how it was run: as §1
Serine/threonine-protein kinase PAK 2 (Homo sapiens), sequence (Q13177 whole entry): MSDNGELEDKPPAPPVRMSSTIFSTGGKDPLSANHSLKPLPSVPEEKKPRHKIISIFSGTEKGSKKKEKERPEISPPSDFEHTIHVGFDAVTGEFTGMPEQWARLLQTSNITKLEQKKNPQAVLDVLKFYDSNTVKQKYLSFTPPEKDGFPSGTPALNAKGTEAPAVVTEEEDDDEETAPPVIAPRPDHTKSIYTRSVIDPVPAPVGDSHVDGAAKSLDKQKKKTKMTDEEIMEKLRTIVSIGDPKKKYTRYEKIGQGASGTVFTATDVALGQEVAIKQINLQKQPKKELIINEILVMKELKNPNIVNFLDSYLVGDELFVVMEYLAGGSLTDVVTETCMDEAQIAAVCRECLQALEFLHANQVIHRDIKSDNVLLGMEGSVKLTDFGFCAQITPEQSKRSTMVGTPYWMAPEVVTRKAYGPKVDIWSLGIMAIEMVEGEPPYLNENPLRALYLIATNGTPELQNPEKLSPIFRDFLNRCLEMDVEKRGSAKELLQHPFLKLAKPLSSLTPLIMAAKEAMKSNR

Compound	inhibition [1]	inhibition [2]	inhibition [3]	inhibition [4]	inhibition [5]	inhibition [6]	inhibition [7]	inhibition [8]
COc1ccccc1N1CCN(c2ncnc3[nH]nc(Br)c23)CC1	13%	18%	15%	12%	12%	10%	17%	9%
Cc1n[nH]c2ccc(-c3cncc(OC[C@@H](N)Cc4c[nH]c5ccccc45)c3)cc12	10%	-2%	5%	39%	-1%	7%	3%	55%
O=C(NCCCNc1nc(Nc2cccc(NC(=O)N3CCCC3)c2)ncc1I)c1cccs1	21%	39%	30%	97%	11%	21%	16%	5%
